# An excerpt weighted towards active compounds, which were near 2.5% of everything screened.
# SENP7 inh – inhibitors of human SENP7 protease; Q9BQF6; inhibition, % at 5 µM; 330,000 tested, 1.5% active; recombinant SENP7, Z-RLRGG-aminoluciferin luminescence, 40 min;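 active = inhibition above about 50% at the single test dose, limit read from the data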;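 note: plate controls were DMSO with enzyme for no effect and no enzyme buffer wells for full effect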
# Target sequence (Q9BQF6 706-1050 limits assumed): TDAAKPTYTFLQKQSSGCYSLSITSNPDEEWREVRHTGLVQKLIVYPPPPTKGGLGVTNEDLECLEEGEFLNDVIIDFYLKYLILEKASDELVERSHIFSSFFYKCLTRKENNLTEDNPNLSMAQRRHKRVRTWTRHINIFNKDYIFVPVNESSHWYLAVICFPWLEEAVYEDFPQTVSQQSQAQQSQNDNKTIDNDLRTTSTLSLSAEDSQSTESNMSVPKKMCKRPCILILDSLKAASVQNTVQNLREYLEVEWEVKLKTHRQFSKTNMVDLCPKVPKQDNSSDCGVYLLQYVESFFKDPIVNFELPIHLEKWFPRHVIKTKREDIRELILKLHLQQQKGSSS
# SENP8 block-1 – SENP8 (human) protease inhibition. Q96LD8. recombinant SENP8, Nedd8 substrate fluorescence. inhibition, % at 20 µM. 360,000 tested, 0.64% active. AID 602440; in the data active = inhibition mostly above about 40%, no sharp cut-off; inactive = mostly below about 27%
# SENP6 inh – SENP6 protease inhibition; 330,000 tested, 1.8% active; Q9GZR1; Recombinant SENP6 catalytic domain, aminoluciferin luminescence; inhibition, % at 10 µM;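 active = inhibition above about 50% at the single tested dose, limit read from the data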;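 note: plate controls were DMSO wells with enzyme for no effect and DMSO wells lacking enzyme for full effect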
# SENP8 block-2 – blocks the human protease SENP8; AID 2540; inhibition, % at 10 µM; purified SENP8, Z-RLRGG-aminoluciferin cleavage, luminescence; 330,000 tested, 1.2% active; in the data active = inhibition above about 50%
# SENP1 inh – inhibitors of human SENP1 SUMO protease catalytic domain. Q9P0U3. recombinant SENP1 catalytic domain, CyPet-SUMO1-YPet FRET cleavage. inhibition, % at 10 µM. 360,000 tested, 0.21% active. AID 624204;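 active = inhibition at least 30% at 10 µM, raw YFP signal under a set limit, fluorescence ratio 0.5 to 1.5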;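 note: 0% = enzyme with DMSO and 100% = no enzyme wells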
# Target sequence (Q9P0U3 419-644 limits assumed): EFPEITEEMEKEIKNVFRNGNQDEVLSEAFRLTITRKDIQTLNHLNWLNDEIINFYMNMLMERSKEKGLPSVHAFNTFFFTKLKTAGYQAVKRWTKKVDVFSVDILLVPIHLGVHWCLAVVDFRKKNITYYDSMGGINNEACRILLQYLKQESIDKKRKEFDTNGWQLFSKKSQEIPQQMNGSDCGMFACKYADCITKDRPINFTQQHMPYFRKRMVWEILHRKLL
#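 Test system: hSENP1 catalytic domain, recombinant; Amount: 20 pM final SENP1 enzyme; Medium: Tris pH 8 buffer plus EDTA, NaCl, BME, BSA, NP40, catalase; Schedule: 50 min enzyme reaction, room temperature, light-protected; Technique: FRET fluorescence in CFP and YFP emission channels; Controls: no-enzyme wells low, DMSO-plus-enzyme wells high control.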
# Active calls of the source: *; x = not tested or not shown.
SMILES,SENP7 inh,SENP8 block-1,SENP6 inh,SENP8 block-2,SENP1 inh
CC(Nc1cccc2ccccc12)C(=O)N/N=C/c1ccc([N+](=O)[O-])cc1 (stereo not given),46,-40,81*,4,3
OC1(c2ccc(Cl)cc2)CCN(Cc2nc(-c3cnccn3)no2)CC1,-1,-1,-5,5,-1
COC(=O)c1ccc(C2Nc3cccc4cccc(c34)N2)cc1,12,54*,27,2,11
COc1ccc(-c2coc3cc(OC)cc(O)c3c2=O)cc1,63*,16,30,-11,4
CCOc1ccccc1NC(=O)COC(=O)c1c[nH]c2ccccc12,15,6,-20,-11,1
CCCc1nnc(SCC(=O)Nc2cccc(C(F)(F)F)c2)o1,0,9,0,3,1
CCc1cccc(CC)c1-n1c(SCC(=O)N2CCCc3ccccc32)nc(O)cc1=O,-4,9,4,10,-1
COC(=O)Cc1[nH]n(-c2nc3ccccc3s2)c(=O)c1C(C)=O,6,-2,50,21,0
COc1cc(Nc2cc(C)nc3ncnn23)cc(OC)c1OC,11,22,-16,-9,1
O=C(NCC1CC1)c1csc([C@@H]2O[C@H](CO)[C@H](O)[C@H](O)[C@H]2O)n1,x,24,x,x,1
COc1ccc2[nH]cc(CCNS(=O)(=O)Cc3ccccc3)c2c1,0,-9,-11,0,-4
O=C1C(=O)c2ccccc2C([O-])=C1[n+]1ccccc1,6,59*,41,13,0
Oc1ccc(C2Nc3cccc4cccc(c34)N2)c(O)c1,3,45*,5,-5,-6
CN1C(=O)/C(=C\c2cc(N=Nc3ccccc3)ccc2O)SC1=S,11,49*,32,31,8
COC(=O)/C=C1\S/C(=N/N=C/c2ccc(Cl)cc2)NC1=O,19,43*,-1,0,2
COc1ccc2c(c1OC)C(=O)O[C@@H]2[C@H]1c2c(cc3c(c2OC)OCO3)CCN1C,3,44*,6,-3,0
Cc1ccc(N=Cc2cc(Cc3ccccc3Cl)cc([N+](=O)[O-])c2O)c(O)c1,-8,52*,17,10,7
COc1ccc(NC(=O)COC(=O)c2ccc3ccccc3n2)cc1,-4,12,-6,-3,7
O=C(c1ccc(Br)o1)N1CCc2ccccc21,95*,x,94*,93*,x
CC1=NN(c2ccccc2)C(=O)/C1=C/C=C/c1ccc(N(C)C)cc1,x,38*,x,x,2
COc1ccc(N=Nc2cnc(C)nc2-c2ccccc2)cc1,0,45*,-4,-5,4
O=C(Nc1ccc(Nc2ccccc2)cc1)c1ccc(Cl)cc1,6,1,-7,-9,0
O=C1C(NS(=O)(=O)c2cccs2)=C(N2CCN(c3cccc(C(F)(F)F)c3)CC2)C(=O)c2ccccc21,24,56*,6,6,9
CC1(O)c2ccccc2C(=O)N1CCc1ccccc1F (stereo not given),10,53*,4,-4,0
O=C1C2C3C=CC(C3)C2C(=O)N1CNc1ccc(O)cc1 (stereo not given),18,x,72*,13,x
SMILES,SENP7 inh,SENP8 block-1,SENP6 inh,SENP8 block-2,SENP1 inh
CCN(CC)c1ccc(/C=c2\sc3nnc(-c4ccccc4Cl)n3c2=O)cc1,3,61*,2,7,-18
O=C(CCc1ccccc1)Nc1ccc(S(=O)(=O)Nc2nccs2)cc1,6,1,-8,3,1
O=C(O)c1cc(O)c2c(c1)C(=O)c1cccc(O)c1C2=O,4,31,1,9,-19
CCc1ccc(C(=O)COC(=O)c2cccs2)cc1,97*,24,4,91*,2
CCOc1ccccc1NC(=O)Nc1ccc(Cl)cc1,72*,14,83*,52*,1
COc1ccc(S(=O)(=O)Nc2ccccc2C(N)=O)cc1OC,4,-160,-18,1,0
CCNC(=O)COC(=O)c1cccc(Br)c1,4,17,-6,7,1
COc1ccc(N=Nc2c(N)nn(C)c2N)cc1,x,51*,x,x,3
CCC(C(=O)N1CCC(N2CCCCC2)CC1)n1nc(C)c2sc3ccccc3c2c1=O (stereo not given),0,-30,-7,-4,0
CCCCCc1ccc(-c2ccc(/C=C/C(N)=O)cc2)nc1,-1,-234,17,-6,-4
CN1CCC/C1=C/C=C1\SC(=S)NC1=O,x,82*,x,x,4
Cc1cccc(NCc2ccc(N(C)C)cc2)n1,23,18,26,-1,-2
O=C(NCc1ccco1)C1CCCN(c2nnc(-n3cccc3)s2)C1 (stereo not given),11,3,-6,7,-4
O=C(Nc1c(Cl)cccc1Cl)c1cc(-c2ccco2)on1,-2,-2,-24,5,0
O=c1ccn([C@@H]2O[C@H](CNS(=O)(=O)C3CC3)[C@@H](O)[C@H]2O)c(=O)[nH]1,x,4,x,x,0
Cc1cccc(NC2=C(NC(=O)c3ccccc3)C(=O)c3ccccc3C2=O)c1,17,76*,43,18,-1
Nc1[nH]n(-c2ccccc2)c(=O)c1N=Nc1ccc2ncsc2c1,-6,56*,11,-1,5
CC(C)NC(=O)/C(C#N)=C/c1ccc(N(C)C)o1,-8,40*,-7,0,-45
O=C(N/N=C/c1c[nH]c2ccc(Br)cc12)c1ccc2c(c1)OCO2,5,-80,-11,6,1
O=C1CC(N2CCSCC2)C(=O)N1c1cccc(Cl)c1 (stereo not given),-5,-3,-22,-18,1
Oc1c(Br)cc(Br)cc1CNc1ccccn1,0,34,3,3,2
CC[n+]1ccccc1/C=C/c1ccc(N(C)C)cc1,x,28,x,x,87*
Cc1ccccc1Cn1cc(NC(=O)CCCn2nc([N+](=O)[O-])cc2C)cn1,4,17,-16,-3,0
Cc1cc2c(NC3CCCCC3)ncnc2s1,2,6,9,7,-25
COc1cccc(C(=O)Cn2c(NCCO)nc3ccccc32)c1,-2,23,-17,-2,2
COc1ccc(/C=C/C(=O)c2cc3c(cc2N)OCO3)cc1,96*,0,95*,96*,-5
CC(=O)OCCNc1cc(N2CCN(C)CC2)c2noc3c2c1C(=O)c1ccccc1-3,x,47*,x,x,12
CN1CCN(C(=O)C(N)Cc2ccccc2)CC1 (stereo not given),-8,-13,-10,-1,-2
N#Cc1ccsc1NC(=O)COC(=O)c1ccc(Br)o1,0,-38,2,2,-46
